Assay results published in ChEMBL document CHEMBL1157557, “Synthesis and evaluation of 1,4-diphenylbutadiene derivatives as inhibitors of plasminogen activator inhibitor-1 (PAI-1) production” (Bioorg Med Chem, 2010).

Species on record: Bos taurus
Test: Inhibition of LPS-induced plasminogen activator inhibitor-1 production in BCAEC assessed as relative inhibitory potency in BCAEC at 1 uM after 24 hrs by ELISA relative to T-686
Type: functional
Details: not given
Procedure, shortened: (§1)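 Bovine endothelial cells (BCaEs, passages 8–9) grown to confluence in E'MEM with 10% FCS, then serum-starved 24 h. Compound added (10 µM […]; 1 µM LPS-induced, 2 µM TGF-β-induced) with or without LPS 1 µg/ml or TGF-β 0.3 ng/ml. After 24 h, conditioned medium cleared by centrifugation (3000 rpm, 10 min, 4 °C) and PAI-1 antigen measured by specific ELISA; activity expressed relative to T-686 reference.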

Row | SMILES | Activity
1 | COC(=O)C(=C(/C)c1cc(OC)cc(OC)c1)/C(=C\c1ccccc1)C(=O)Nc1nnn[nH]1 | 0.1
2 | COC(=O)C(=C(/C)c1cc(OC)cc(OC)c1)/C(=C\c1ccccc1)C(=O)NN1CCN(C)CC1.Cl | 1.5
3 | COC(=O)C(=C(/C)c1cc(OC)cc(OC)c1)/C(=C\c1ccccc1)C(=O)Nn1cnnc1 | 0.6
4 | COC(=O)C(=C(/C)c1cc(OC)cc(OC)c1)/C(=C\c1ccccc1)C(=O)NC1CCN(C)CC1 | 0.8
5 | COC(=O)C(=C(/C)c1cc(OC)cc(OC)c1)/C(=C\c1ccccc1)C(=O)NCc1ccncc1.Cl | 2.1
6 | COC(=O)C(=C(/C)c1cc(OC)cc(OC)c1)/C(=C\c1ccccc1)C(=O)NN1CC[N+](C)([O-])CC1 | 0.2
7 | COC(=O)C(=C(/C)c1cc(OC)cc(OC)c1)/C(=C\c1ccccc1)C(=O)Nc1cccc2cccnc12 | 0.4
8 | COC(=O)C(=C(/C)c1cc(OC)cc(OC)c1)/C(=C\c1cccnc1)C(N)=O | 0.8
9 | COc1cc(OC)cc(/C(C)=C2\C(=O)N(Cc3cccnc3)C(=O)\C2=C\c2ccccc2)c1.Cl | 1
10 | COC(=O)C(=C(/C)c1cc(OC)cc(OC)c1)/C(=C\c1ccccc1)C(=O)Nc1ccncc1.Cl | 1.8
11 | COC(=O)C(=C(/C)c1cc(OC)cc(OC)c1)/C(=C\c1ccccc1)C(=O)O | 0.4

Test system: not listed separately
Test: Inhibition of LPS-induced plasminogen activator inhibitor-1 production in BCAEC after 24 hrs by ELISA
Type: functional, Bos taurus
Details: not given
Procedure, shortened: (§2)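 BCaEs (passages 8–9) confluent in E'MEM/10% FCS, serum-starved 24 h, then exposed to compound with LPS (1 µg/ml) or TGF-β (0.3 ng/ml) for 24 h. Medium centrifuged at 3000 rpm, 10 min, 4 °C, and PAI-1 antigen quantified by specific ELISA.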

Row | IC50 | SMILES
12 | 0.9 µM | COc1cc(/C=C2/C(=O)NC(=O)/C2=C/c2ccccc2)cc(OC)c1OC

Species on record: Bos taurus
Test: Inhibition of TGF-beta-induced plasminogen activator inhibitor-1 production in BCAEC assessed as relative inhibitory potency in BCAEC at 2 uM after 24 hrs by ELISA relative to T-686
Type: functional
Details: not given
Procedure, shortened: as §1

Row | SMILES | Activity
13 | COC(=O)C(=C(/C)c1cc(OC)cc(OC)c1)/C(=C\c1ccccc1)C(=O)NN1CCN(C)CC1.Cl | 0.9
14 | COC(=O)C(=C(/C)c1cc(OC)cc(OC)c1)/C(=C\c1ccccc1)C(=O)NC1CCN(C)CC1 | < 0.1
15 | COC(=O)C(=C(/C)c1cc(OC)cc(OC)c1)/C(=C\c1ccccc1)C(=O)NCc1ccncc1.Cl | 1.9
16 | COC(=O)C(=C(/C)c1cc(OC)cc(OC)c1)/C(=C\c1cccnc1)C(N)=O | 1.2
17 | COc1cc(OC)cc(/C(C)=C2\C(=O)N(Cc3cccnc3)C(=O)\C2=C\c2ccccc2)c1.Cl | 1.4
18 | COC(=O)C(=C(/C)c1cc(OC)cc(OC)c1)/C(=C\c1ccccc1)C(=O)Nc1ccncc1.Cl | 1.1
19 | COC(=O)C(=C(/C)c1cc(OC)cc(OC)c1)/C(=C\c1ccccc1)C(=O)O | 0.3

Test system: not listed separately
Test: Inhibition of TGF-beta-induced plasminogen activator inhibitor-1 production in BCAEC after 24 hrs by ELISA
Type: functional, Bos taurus
Details: not given
Procedure, shortened: as §2

Row | IC50 | SMILES
20 | 4.3 µM | COc1cc(/C=C2/C(=O)NC(=O)/C2=C/c2ccccc2)cc(OC)c1OC

Test system: not listed separately
Test: Metabolic stability in dog blood assessed as compound remaining after 1 hr by HPLC analysis
Type: ADME, tissue-based, Canis lupus familiaris
Details: read-out: Stability
Procedure, shortened: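 Stock (100 µg/ml in acetonitrile) diluted tenfold with saline; 0.3 ml added to 3 ml heparinized dog blood prewarmed to 37 °C and incubated at 37 °C. After 1 h plasma separated with diethyl ether by centrifugation and parent level determined by HPLC; reported as % remaining.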

Row | remaining at 1 h | SMILES
21 | 65% | COc1cc(OC)cc(/C(C)=C2\C(=O)N(Cc3cccnc3)C(=O)\C2=C\c2ccccc2)c1.Cl

Test system: not listed separately
Test: Aqueous solubility in water
Type: physicochemical
Details: not given

Row | solubility | SMILES
22 | > 4000 µg/mL | COC(=O)C(=C(/C)c1cc(OC)cc(OC)c1)/C(=C\c1ccccc1)C(=O)NN1CCN(C)CC1.Cl
23 | 38 µg/mL | COc1cc(OC)cc(/C(C)=C2\C(=O)N(Cc3cccnc3)C(=O)\C2=C\c2ccccc2)c1.Cl

Test system: not listed separately
Test: Oral bioavailability in dog
Type: ADME, organism-based, Canis lupus familiaris
Details: in vivo

Row | bioavailability | SMILES
24 | 49% | COC(=O)C(=C(/C)c1cc(OC)cc(OC)c1)/C(=C\c1ccccc1)C(=O)NN1CCN(C)CC1.Cl
25 | 28% | COC(=O)C(=C(/C)c1cc(OC)cc(OC)c1)/C(=C\c1ccccc1)C(=O)NCc1ccncc1.Cl
26 | 52% | COC(=O)C(=C(/C)c1cc(OC)cc(OC)c1)/C(=C\c1ccccc1)C(=O)Nc1ccncc1.Cl
27 | 3% | COc1cc(/C=C2/C(=O)NC(=O)/C2=C/c2ccccc2)cc(OC)c1OC

Test system: not listed separately
Test: Photostability assessed as compound remaining by HPLC analysis
Type: physicochemical
Details: not given
Procedure, shortened: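 Stock (100 µg/ml in acetonitrile) 0.1 ml mixed with 0.9 ml 0.1 N HCl; kept at room temperature 24 h under room light or foil-protected. Read-out as % compound remaining.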

Row | Stability | SMILES
28 | 91% | COC(=O)C(=C(/C)c1cc(OC)cc(OC)c1)/C(=C\c1ccccc1)C(=O)NN1CCN(C)CC1.Cl
29 | 96% | COC(=O)C(=C(/C)c1cc(OC)cc(OC)c1)/C(=C\c1ccccc1)C(=O)NCc1ccncc1.Cl
30 | 47% | COc1cc(OC)cc(/C(C)=C2\C(=O)N(Cc3cccnc3)C(=O)\C2=C\c2ccccc2)c1.Cl
31 | 85% | COC(=O)C(=C(/C)c1cc(OC)cc(OC)c1)/C(=C\c1ccccc1)C(=O)Nc1ccncc1.Cl
32 | 12% | COc1cc(/C=C2/C(=O)NC(=O)/C2=C/c2ccccc2)cc(OC)c1OC

Species on record: Rattus norvegicus
Test: Genotoxicity in rat assessed as chromosomal aberration
Type: toxicity, organism-based
Details: in vivo

Row | SMILES | Activity
33 | COC(=O)C(=C(/C)c1cc(OC)cc(OC)c1)/C(=C\c1ccccc1)C(=O)NN1CCN(C)CC1.Cl | Non-toxic
34 | COC(=O)C(=C(/C)c1cc(OC)cc(OC)c1)/C(=C\c1ccccc1)C(=O)NCc1ccncc1.Cl | Toxic
35 | COC(=O)C(=C(/C)c1cc(OC)cc(OC)c1)/C(=C\c1ccccc1)C(=O)Nc1ccncc1.Cl | Non-toxic
36 | COc1cc(/C=C2/C(=O)NC(=O)/C2=C/c2ccccc2)cc(OC)c1OC | Toxic

Test system: Rattus norvegicus
Test: Antithrombotic activity in rat arterio-venous shunt model of thrombosis assessed as inhibition of thrombus formation at 10 mg/kg, po QD for 8 consecutive days measured after 2 hrs of last dose
Type: functional
Details: not given
Procedure, shortened: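 Rats given test article orally 10 mg/kg once daily for 8 days, controls vehicle. Under Nembutal (50 mg/kg ip), a saline-filled polyethylene tube holding silk thread was placed from the right carotid artery to the left jugular vein. Two hours after the last dose the clamp was released, blood perfused 30 min, and wet weight of thread-bound thrombus taken.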

Row | SMILES | inhibition in vivo at 10 mg/kg
37 | COC(=O)C(=C(/C)c1cc(OC)cc(OC)c1)/C(=C\c1ccccc1)C(=O)NN1CCN(C)CC1.Cl | 22%

Test system: Rattus norvegicus
Test: Antithrombotic activity in po dosed rat venous thrombosis model assessed as decrease in thrombus weight administered QD for 8 consecutive days measured after 2 hrs of last dose
Type: functional
Details: not given
Procedure, shortened: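 Rats were dosed orally once daily for 8 days at 0.3, 1 and 3 mg/kg, with vehicle controls. They were anaesthetised with Nembutal 50 mg/kg ip, and all vena cava branches between the left renal vein and the bifurcation were ligated. 2 h after the last dose, 0.1 ml of 1:10 diluted rabbit brain thromboplastin was injected into the penile dorsal vein. Thrombus dry weight was measured.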

Row | SMILES | ED50
38 | CC(=O)CC(c1ccccc1)c1c(O)c2ccccc2oc1=O (stereo not given) [WARFARIN] | 0.1 mg/kg/day
39 | COC(=O)C(=C(/C)c1cc(OC)cc(OC)c1)/C(=C\c1ccccc1)C(=O)NN1CCN(C)CC1.Cl | 0.8 mg/kg/day

Test system: Rattus norvegicus
Test: Toxicity in po dosed rat assessed as increase in bleeding time administered QD for 8 consecutive days measured after 2 hrs of last dose by tail incision bleeding time test
Type: organism-based
Details: in vivo
Procedure, shortened: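 Rats were dosed orally once daily for 8 days at 10, 30 and 100 mg/kg, with vehicle controls. Under Nembutal anaesthesia (50 mg/kg ip), 2 h after the last dose, a 2 mm deep incision was made 3.5 cm from the tail tip. Blood was blotted onto filter paper every 30 s, and bleeding time was taken as the time until no blood appeared.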

Row | SMILES | ED100
40 | CC(=O)CC(c1ccccc1)c1c(O)c2ccccc2oc1=O (stereo not given) [WARFARIN] | 0.2 mg/kg/day
41 | COC(=O)C(=C(/C)c1cc(OC)cc(OC)c1)/C(=C\c1ccccc1)C(=O)NN1CCN(C)CC1.Cl | > 100 mg/kg/day

Test system: not listed separately
Test: Therapeutic index, ratio of ED100 for increase in bleeding time in po dosed rat to ED50 for decrease in thrombus weight in po dosed rat venous thrombosis model
Type: organism-based
Details: in vivo, read-out: TI
Procedure, shortened: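 ED100 for prolonged bleeding time (tail incision, oral, daily for 8 days) was divided by ED50 for thrombus weight reduction in the venous thrombosis model (oral, daily for 8 days; ligated vena cava, thromboplastin injected 2 h after the last dose, thrombus dry weight).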

Row | SMILES | selectivity ratio
42 | CC(=O)CC(c1ccccc1)c1c(O)c2ccccc2oc1=O (stereo not given) [WARFARIN] | 2
43 | COC(=O)C(=C(/C)c1cc(OC)cc(OC)c1)/C(=C\c1ccccc1)C(=O)NN1CCN(C)CC1.Cl | > 125

Test system: Rattus norvegicus
Test: Toxicity in rat assessed as decrease in locomotor activity at 300 mg/kg, po
Details: in vivo

Row | SMILES | Activity
44 | COC(=O)C(=C(/C)c1cc(OC)cc(OC)c1)/C(=C\c1ccccc1)C(=O)NN1CCN(C)CC1.Cl | Non-toxic
45 | COC(=O)C(=C(/C)c1cc(OC)cc(OC)c1)/C(=C\c1ccccc1)C(=O)Nc1ccncc1.Cl | Toxic
